Measurements taken from ChEMBL document CHEMBL1121883, “1-(Naphthylalkyl)-1H-imidazole derivatives, a new class of anticonvulsant agents” (J Med Chem, 1981).

Experiments:
[1] = (§1) Lethal dose was measured in mice after ip administration.; assay type: toxicity, organism-based; settings: mouse, in vivo
Outline: (§2)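 Male Simonsen ICR-derived mice (16-24 g), groups of three, given compound ip in increasing doses within a behavioral screen. Deaths counted on day 5, and LD50 estimated from 5-day survival. Quantal data analysed by the Litchfield-Wilcoxon method.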

Mus musculus [2] = assay: Dose of compound causing a neurological deficit in 50% of mice after ip administration; assay type: functional
Outline: (§3)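 Traction test in male Hilltop ICR-derived mice (19-30 g, groups of 8-10) just before electroshock, 15 min after ip or 30 min after oral dosing. Mice placed on a 16-gauge, 65-cm copper wire 40 cm above the table; deficit scored as failure to stay on for 10 s. ND50 with 95% limits by Litchfield-Wilcoxon.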

Mus musculus [3] = assay: Compound was evaluated for anticonvulsant activity by maximal electroshock assay(MES) in mice after ip administration; assay type: functional
Outline: (§4)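 Male Hilltop ICR-derived mice (19-30 g), groups of 8-10, dosed ip with compound or aqueous vehicle. After 15 min pretreatment, a transcorneal 60-Hz, 50 mA shock was given for 0.2 s. Just before the shock, each mouse was tested on a horizontal wire (10 s). Quantal data were analysed by Litchfield-Wilcoxon to give ED50 with 95% confidence limits.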

Mus musculus [4] = assay: Dose causing a neurological deficit in 50% of mice after ip administration.; assay type: functional; outline: as §3
Mus musculus [5] = assay: Anticonvulsant activity in mouse maximal electroshock assay following i.p. administration.; assay type: functional; settings: ip; outline: as §4
Mus musculus [6] = assay: Protective index is defined as ND50 (i.p.) divided by MES ED50(i.p.); assay type: functional
Outline: (§5)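 Ratio of ND50 from the wire traction test to MES ED50, both measured by the same route (ip or oral) in the same animals. Quantal dose-response data for each were evaluated by Litchfield-Wilcoxon.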

Mus musculus [7] = assay: Protective index defined as ND50 (p.o.) divided by MES ED50(op); assay type: functional; outline: as §5
Mus musculus [8] = assay: compound was evaluated for anticonvulsant activity by maximal electroshock assay(MES) in mice after po administration.; assay type: functional
Outline: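 Male Hilltop ICR-derived mice, 19-30 g, groups of 8-10, dosed orally with compound or aqueous vehicle. Transcorneal electroshock (50 mA, 60 Hz, 0.2 s) delivered 30 min after dosing, immediately after a wire-hang neurological test. ED50 with 95% confidence limits estimated from quantal data by Litchfield-Wilcoxon.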

Mus musculus [9] = assay: Dose causing a neurological deficit in 50% of mice following p.o. administration.; assay type: functional; outline: as §3
Rattus norvegicus [10] = assay: Compound was evaluated for anticonvulsant activity by maximal electroshock assay(MES) in rat after ip administration.; assay type: functional
Rattus norvegicus [11] = assay: Dose of compound causing a neurological deficit in 50% of rat after ip administration.; assay type: functional
Outline: (§6)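 Rats (Simonsen Sprague-Dawley-derived, 80-110 g, groups of 8-10) placed on a suspended 16-gauge, 65-cm copper wire just before electroshock. Deficit scored as inability to remain for 8 s. Pretreatment was 15 min ip or 30 min oral. Quantal data analysed by Litchfield-Wilcoxon to give ND50 with 95% limits.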

Rattus norvegicus [12] = assay: Compound was evaluated for anticonvulsant activity by maximal electroshock assay(MES) in rat after ip administration; 2.9-19; assay type: functional
Mus musculus [13] = assay: as §1; assay type: functional; outline: as §2
Mus musculus [14] = assay: Compound was evaluated for anticonvulsant activity by maximal electroshock assay(MES) in mice after po administration; 60-147; assay type: functional
Outline: (§7)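 Male Hilltop ICR-derived mice (19-30 g), groups of 8-10, given compound or aqueous vehicle orally. The transcorneal 60-Hz shock (50 mA, 0.2 s) followed a 30 min pretreatment and a wire-hang neurological check (10 s). ED50 and 95% confidence limits were obtained from quantal data by the Litchfield-Wilcoxon method.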

Rattus norvegicus [15] = assay: Compound was evaluated for anticonvulsant activity by maximal electroshock assay(MES) in rat after po administration.; assay type: functional
Outline: (§8)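 Male Simonsen Sprague-Dawley-derived rats, 80-110 g, groups of 8-10, dosed with compound or aqueous vehicle; pretreatment 15 min after ip or 30 min after oral dosing. Transcorneal electroshock, 150 mA, 60 Hz, 0.2 s, given after the wire test. ED50 with 95% confidence limits from quantal data by Litchfield-Wilcoxon.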

Mus musculus [16] = assay: Compound was evaluated for anticonvulsant activity by maximal electroshock assay(MES) in mice after ip administration; 8-19; assay type: functional; outline: as §4
Mus musculus [17] = assay: Dose of compound causing a neurological deficit in 50% of mice after ip administration; 35-49; assay type: functional; outline: as §3
Mus musculus [18] = assay: Compound was evaluated for anticonvulsant activity by maximal electroshock assay(MES) in mice after po administration; 23-40; assay type: functional; outline: as §7
Mus musculus [19] = assay: Dose of compound causing a neurological deficit in 50% of mice after po administration; 79-196; assay type: functional; outline: as §3
Rattus norvegicus [20] = assay: Dose of compound causing a neurological deficit in 50% of rat after po administration.; assay type: functional; outline: as §6
Rattus norvegicus [21] = assay: Compound was evaluated for anticonvulsant activity by maximal electroshock assay(MES) in rat after po administration; 7.3-20; assay type: functional; outline: as §8
Rattus norvegicus [22] = assay: Compound was evaluated for anticonvulsant activity by maximal electroshock assay(MES) in rat after ip administration; […]; assay type: functional
Mus musculus [23] = assay: Compound was evaluated for anticonvulsant activity by maximal electroshock assay(MES) in mice after ip administration; 8-13; assay type: functional; outline: as §4
Rattus norvegicus [24] = assay: Dose of compound causing a neurological deficit in 50% of rat after ip administration; 31-78; assay type: functional; outline: as §6
Mus musculus [25] = assay: Dose of compound causing a neurological deficit in 50% of mice after ip administration; 21-52; assay type: functional; outline: as §3
Rattus norvegicus [26] = assay: Dose of compound causing a neurological deficit in 50% of rat after ip administration; 29-57; assay type: functional; outline: as §6
Rattus norvegicus [27] = assay: Compound was evaluated for anticonvulsant activity by maximal electroshock assay(MES) in rat after ip administration; 1.5-6.7; assay type: functional
Mus musculus [28] = assay: Compound was evaluated for anticonvulsant activity by maximal electroshock assay(MES) in mice after po administration; 13-23; assay type: functional; outline: as §7
Mus musculus [29] = assay: Dose of compound causing a neurological deficit in 50% of mice after po administration; 82-1100; assay type: functional; outline: as §3
Rattus norvegicus [30] = assay: Compound was evaluated for anticonvulsant activity by maximal electroshock assay(MES) in rat after po administration; 4.5-19; assay type: functional; outline: as §8

SMILES: O=C(Cn1ccnc1)c1cccc2ccccc12
- LD50 [1]: > 100 mg/kg

SMILES: CS(=O)(=O)C(Cn1ccnc1)c1ccc2ccccc2c1.Cl (stereo not given)
- ND50 (Mus musculus [2]): >40 mg/kg
- ED50 (Mus musculus [3]): > 40 mg/kg

SMILES: CSC(Cn1ccnc1)c1ccc2ccccc2c1.Cl (stereo not given)
- ND50 (Mus musculus [4]): 76 mg/kg
- ED50 (Mus musculus [5]): 37 mg/kg
- PI (Mus musculus [6]): 2.1

SMILES: Cl.c1ccc2cc(C3(Cn4ccnc4)SCCS3)ccc2c1
- PI (Mus musculus [7]): 1.8
- ND50 (Mus musculus [4]): 64 mg/kg
- ED50 (Mus musculus [8]): 70 mg/kg
- ND50 (Mus musculus [9]): 125 mg/kg
- LD50 [1]: > 30 mg/kg
- PI (Mus musculus [6]): 2.4

SMILES: Cl.c1ccc2cc(Cn3ccnc3)ccc2c1
- ND50 (Mus musculus [4]): 32 mg/kg
- ED50 (Rattus norvegicus [10]): 6.2 mg/kg
- ND50 (Rattus norvegicus [11]): 32 mg/kg
- ED50 (Mus musculus [5]): 25 mg/kg

SMILES: Cl.c1ccc2c(C3(Cn4ccnc4)SCCS3)cccc2c1
- ND50 (Mus musculus [4]): 57 mg/kg
- ED50 (Mus musculus [5]): 26 mg/kg
- PI (Mus musculus [6]): 2.2

SMILES: Cl.c1ccc2cc(C3(Cn4ccnc4)SCCCS3)ccc2c1
- ED50 (Mus musculus [5]): 65 mg/kg
- LD50 [1]: > 100 mg/kg
- PI (Mus musculus [6]): 1.4

SMILES: Br.CCc1ccc2cc(C(=O)Cn3ccnc3)ccc2c1
- PI (Mus musculus [7]): >1.2
- ED50 (Rattus norvegicus [12]): 5.5 mg/kg
- ND50 (Mus musculus [4]): >100 mg/kg
- LD50 (Mus musculus [13]): > 100 mg/kg
- ED50 (Mus musculus [14]): 84 mg/kg
- ND50 (Rattus norvegicus [11]): >100 mg/kg
- ND50 (Mus musculus [9]): >100 mg/kg
- ED50 (Rattus norvegicus [15]): > 30 mg/kg
- ED50 (Mus musculus [16]): 12 mg/kg
- PI (Mus musculus [6]): >8.1

SMILES: Cl.c1ccc(CSC(Cn2ccnc2)(SCc2ccccc2)c2ccc3ccccc3c2)cc1
- ND50 (Mus musculus [4]): >100 mg/kg
- ED50 (Mus musculus [5]): > 100 mg/kg

SMILES: Cl.c1ccc(SC(Cn2ccnc2)(Sc2ccccc2)c2ccc3ccccc3c2)cc1
- ND50 (Mus musculus [4]): >60 mg/kg
- ED50 (Mus musculus [5]): > 60 mg/kg

SMILES: CC(C)SC(Cn1ccnc1)(SC(C)C)c1ccc2ccccc2c1.Cl
- ND50 (Mus musculus [4]): >100 mg/kg
- ED50 (Mus musculus [5]): 86 mg/kg
- PI (Mus musculus [6]): >1.2

SMILES: CCCSC(Cn1ccnc1)(SCCC)c1ccc2ccccc2c1.Cl
- ND50 (Mus musculus [4]): >100 mg/kg
- ED50 (Mus musculus [5]): > 100 mg/kg
- LD50 [1]: > 100 mg/kg

SMILES: COC(Cn1ccnc1)c1ccc2ccccc2c1.Cl (stereo not given)
- ND50 (Mus musculus [17]): 42 mg/kg
- PI (Mus musculus [7]): 3.9
- ED50 (Mus musculus [18]): 28 mg/kg
- ND50 (Mus musculus [19]): 110 mg/kg
- PI (Mus musculus [6]): 4.2
- ND50 (Rattus norvegicus [20]): >100 mg/kg
- ED50 (Rattus norvegicus [21]): 13 mg/kg
- ED50 (Rattus norvegicus [22]): 3.8 mg/kg
- ED50 (Mus musculus [23]): 10 mg/kg
- ND50 (Rattus norvegicus [24]): 46 mg/kg

SMILES: Cl.c1ccc2cc(C3(Cn4ccnc4)OCCO3)ccc2c1
- ND50 (Mus musculus [25]): 31 mg/kg
- ND50 (Rattus norvegicus [26]): 41 mg/kg
- ED50 (Rattus norvegicus [27]): 4.5 mg/kg
- LD50 (Mus musculus [13]): > 100 mg/kg
- ED50 (Mus musculus [28]): 18 mg/kg
- ND50 (Mus musculus [29]): 173 mg/kg
- ND50 (Rattus norvegicus [20]): >300 mg/kg
- ED50 (Rattus norvegicus [30]): 10 mg/kg
